Results taken from ChEMBL document CHEMBL1123397, “Antiarrhythmic activity of 17 beta-aminoestratrienes. Comparison of 3-ols and 3-acetates with the corresponding 3-(3-amino-2-hydroxypropyl) ethers” (1986).
≈ marks a conversion by molar mass, not a printed value.

Experiments:
Rattus norvegicus [1] = experiment: Compound was tested for antagonism of Ventricular Fibrilloflutter (VF) evoked by coronary artery ligation in the rat measured at 0.2 mg/kg dose; type: functional, Heart
Summary of the method: (§1)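 Male Wistar rats, anaesthetised and artificially ventilated, with left thoracotomy; silk suture under main left coronary artery. After stabilization, test drug or vehicle i.v.; 14 min later isoprenaline 10 μg/kg; 1 min after that the ligature was tightened and VF incidence recorded over 30 min. Carotid pressure and lead II ECG monitored continuously. 7-12 animals per group.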

Rattus norvegicus [2] = experiment: Mean change in heart rate recorded 14 min after the administration of compound.; type: functional
Summary of the method: (§2)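 Test drug or vehicle was given i.v., and isoprenaline (10 µg/kg) 14 min later. Heart rate was read from the lead II ECG just before drug, at 14 min (pre-isoprenaline) and 1 min after isoprenaline. Compared by Student's t test; 7–12 animals per group; mean ± SEM.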

Rattus norvegicus [3] = organism: Rattus norvegicus; experiment: Maximum increase in heart rate evoked by isoprenaline.; type: functional; summary of the method: as §2
Rattus norvegicus [4] = experiment: Compound that antagonized arrhythmias evoked by coronary artery ligation in the rat was measured at 0.2 mg/kg dose; type: functional; summary of the method: as §1
Cavia porcellus [5] = organism: Cavia porcellus; experiment: Concentration required to reduce maximum following frequencu (MFF) of isolated guinea pig atria by 25%; type: functional
Summary of the method: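 Guinea pig left atria in an organ bath of Krebs solution at 35 °C, gassed with carbogen, electrically driven, isometric contractions recorded. Drugs added cumulatively; maximum following frequency determined 6 min after each concentration. Concentration reducing MFF by 25% (EC25) calculated from six preparations.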

Mus musculus = organism: Mus musculus; experiment: ED 50 value against aconitine-induced arrhythmias in mice; type: functional
Summary of the method: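 Anaesthetised mice were given test compound intraperitoneally, then aconitine intravenously to induce arrhythmia. At least three doses were tested in separate groups (n = 6-10). ED50 is the dose raising the arrhythmogenic aconitine dose 50% above the control requirement.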

Rattus norvegicus [6] = experiment: Effect on heart rate 1 min post isoprenaline induced tachycardia in the anesthetized rat at 0.2 mg/kg dose.; type: functional
Summary of the method: (§3)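 Same ligation protocol in anaesthetised male Wistar rats. Heart rate was taken from the lead II ECG at three points: just before i.v. drug or vehicle, 14 min after it (just before isoprenaline 10 μg/kg), and 1 min after isoprenaline. Pre vs post rates and isoprenaline responses vs controls were compared by Student's t test. Mean ± SEM of 7-12 observations.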

Rattus norvegicus [7] = experiment: Effect on heart rate before isoprenaline induced tachycardia in the anesthetized rat at 0.2 mg/kg dose; type: functional; summary of the method: as §3
Cavia porcellus [8] = organism: Cavia porcellus; experiment: Compound was tested for antiarrhythmic activity (maximum rate of phase 0 depolarization- MRD) in guinea pig atria at 8(ug/mL) concentration; type: functional, Heart
Summary of the method: (§4)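 Guinea pig left atria pinned in a recording chamber, superfused with carbogen-gassed Krebs solution at 35 ± 0.5 °C and electrically stimulated. Transmembrane action potentials were recorded with conventional microelectrodes, giving RMP, AP height, APD50, APD90 and maximum rate of depolarization. Values are mean ± SEM from n cells across five preparations.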

Cavia porcellus [9] = organism: Cavia porcellus; experiment: Compound was tested for antiarrhythmic activity expressed as action potential height (AP) in guinea pig atria at 8(ug/mL) concentration; type: functional, Heart; summary of the method: as §4
Cavia porcellus [10] = organism: Cavia porcellus; experiment: Compound was tested for antiarrhythmic activity expressed as resting membrane potential (RMP) in guinea pig atria at 2 ug/mL concentration; type: functional; settings: Heart; summary of the method: as §4
Cavia porcellus [11] = organism: Cavia porcellus; experiment: Compound was tested for antiarrhythmic activity expressed as action potential height (AP) in guinea pig atria at 2(ug/mL) concentration; type: functional, Heart; summary of the method: as §4
Cavia porcellus [12] = organism: Cavia porcellus; experiment: Compound was tested for antiarrhythmic activity (time taken to reach 50% repolarization) in guinea pig atria at 2(ug/mL) concentration; type: functional, Heart; summary of the method: as §4
Cavia porcellus [13] = organism: Cavia porcellus; experiment: Compound was tested for antiarrhythmic activity (time taken to reach 50% repolarization) in guinea pig atria at 4(ug/mL) concentration; type: functional, Heart; summary of the method: as §4
Rattus norvegicus [14] = experiment: Compound was tested for antagonism of Ventricular Fibrilloflutter (VF) evoked by coronary artery ligation in the rat measured at 0.5 mg/kg dose; type: functional, Heart; summary of the method: as §1
Cavia porcellus [15] = organism: Cavia porcellus; experiment: Compound was tested for antiarrhythmic activity expressed as resting membrane potential (RMP) in guinea pig atria at 8 ug/mL concentration; type: functional; settings: Heart; summary of the method: as §4
Rattus norvegicus [16] = experiment: Antagonism of Ventricular Fibrilloflutter (VF) evoked by coronary artery ligation in the rat measured at 2 mg/kg dose; type: functional, Heart; summary of the method: as §1
Rattus norvegicus [17] = experiment: Effective dose of compound that antagonized arrhythmias evoked by coronary artery ligation in the rat was measured at 0.5 mg/kg dose; type: functional
Cavia porcellus [18] = organism: Cavia porcellus; experiment: Compound was tested for antiarrhythmic activity (time taken to reach 90% repolarization) in guinea pig atria at 8(ug/mL) concentration; type: functional, Heart; summary of the method: as §4
Rattus norvegicus [19] = experiment: Effect on heart rate on 1 min post isoprenaline induced tachycardia in the anesthetized rat at 0.5 mg/kg dose.; type: functional; summary of the method: as §2
Cavia porcellus [20] = organism: Cavia porcellus; experiment: Compound was tested for antiarrhythmic activity (time taken to reach 50% repolarization) in guinea pig atria at 8(ug/mL) concentration; type: functional, Heart; summary of the method: as §4
Cavia porcellus [21] = organism: Cavia porcellus; experiment: Compound was tested for antiarrhythmic activity (maximum rate of phase 0 depolarization- MRD) in guinea pig atria at 2(ug/mL) concentration; type: functional, Heart; summary of the method: as §4
Cavia porcellus [22] = organism: Cavia porcellus; experiment: Compound was tested for antiarrhythmic activity expressed as resting membrane potential (RMP) in guinea pig atria at 4 ug/mL concentration; type: functional; settings: Heart; summary of the method: as §4
Cavia porcellus [23] = organism: Cavia porcellus; experiment: Compound was tested for antiarrhythmic activity (time taken to reach 90% repolarization) in guinea pig atria at 2(ug/mL) concentration; type: functional, Heart; summary of the method: as §4
Rattus norvegicus [24] = experiment: Effect on heart rate before isoprenaline induced tachycardia in the anesthetized rat at 0.5 mg/kg dose; type: functional; summary of the method: as §3
Cavia porcellus [25] = organism: Cavia porcellus; experiment: Compound was tested for antiarrhythmic activity expressed as action potential height (AP) in guinea pig atria at 4(ug/mL) concentration; type: functional, Heart; summary of the method: as §4
Cavia porcellus [26] = organism: Cavia porcellus; experiment: Compound was tested for antiarrhythmic activity (maximum rate of phase 0 depolarization- MRD) in guinea pig atria at 4(ug/mL) concentration; type: functional, Heart; summary of the method: as §4
Rattus norvegicus [27] = experiment: Effect on heart rate after isoprenaline induced tachycardia in the anesthetized rat at 0.5 mg/kg dose; type: functional; summary of the method: as §3
Cavia porcellus [28] = organism: Cavia porcellus; experiment: Compound was tested for antiarrhythmic activity (time taken to reach 90% repolarization) in guinea pig atria at 4(ug/mL) concentration; type: functional, Heart; summary of the method: as §4
Cavia porcellus [29] = organism: Cavia porcellus; experiment: Compound was tested for antiarrhythmic activity expressed as resting membrane potential (RMP) in guinea pig atria at 1(ug/mL) concentration; type: functional; settings: Heart; summary of the method: as §4
Rattus norvegicus [30] = experiment: Effect dose of compound that antagonized arrhythmias evoked by coronary artery ligation in the rat was measured at 0.05 mg/kg dose; type: functional; summary of the method: as §1
Cavia porcellus [31] = organism: Cavia porcellus; experiment: Compound was tested for antiarrhythmic activity (time taken to reach 50% repolarization) in guinea pig atria at 1(ug/mL) concentration; type: functional, Heart; summary of the method: as §4
Rattus norvegicus [32] = experiment: Compound was tested for antagonism of Ventricular Fibrilloflutter (VF) evoked by coronary artery ligation in the rat measured at 0.02 mg/kg dose; type: functional, Heart; summary of the method: as §1
Cavia porcellus [33] = organism: Cavia porcellus; experiment: Compound was tested for antiarrhythmic activity expressed as action potential height (AP) in guinea pig atria at 1(ug/mL) concentration; type: functional, Heart; summary of the method: as §4
Rattus norvegicus [34] = experiment: Compound was tested for antagonism of Ventricular Fibrilloflutter (VF) evoked by coronary artery ligation in the rat measured at 0.1 mg/kg dose; type: functional, Heart; summary of the method: as §1
Cavia porcellus [35] = organism: Cavia porcellus; experiment: Compound was tested for antiarrhythmic activity (time taken to reach 90% repolarization) in guinea pig atria at 1(ug/mL) concentration; type: functional, Heart; summary of the method: as §4
Rattus norvegicus [36] = experiment: Compound was tested for antagonism of Ventricular Fibrilloflutter (VF) evoked by coronary artery ligation in the rat measured at 0.05 mg/kg dose; type: functional, Heart; summary of the method: as §1
Cavia porcellus [37] = organism: Cavia porcellus; experiment: Compound was tested for antiarrhythmic activity expressed as resting membrane potential (RMP) in guinea pig atria at 4(ug/mL) concentration; type: functional; settings: Heart; summary of the method: as §4
Cavia porcellus [38] = organism: Cavia porcellus; experiment: Compound was tested for antiarrhythmic activity (maximum rate of phase 0 depolarization- MRD) in guinea pig atria at 1(ug/mL) concentration; type: functional, Heart; summary of the method: as §4
Cavia porcellus [39] = organism: Cavia porcellus; experiment: Compound was tested for antiarrhythmic activity expressed as resting membrane potential (RMP) in guinea pig atria at 2(ug/mL) concentration; type: functional; settings: Heart; summary of the method: as §4

Row | Compound | VF (Rattus norvegicus [1]) | Change (Rattus norvegicus [2]) | Increase (Rattus norvegicus [3]) | EC25 (Cavia porcellus [5]) | ED50 (Mus musculus) | AP (Cavia porcellus [11]) | APD50 (Cavia porcellus [12]) | APD50 (Cavia porcellus [13]) | MRD (Cavia porcellus [21]) | APD90 (Cavia porcellus [23]) | AP (Cavia porcellus [25]) | MRD (Cavia porcellus [26]) | APD90 (Cavia porcellus [28]) | other results
1 | CNC1[C@H](O)C[C@H]2[C@@H]3CCc4cc(OC(C)=O)ccc4[C@H]3CC[C@]12C (stereo not given in full) | 29% | -10.9% | 9.2% | 5.06 µg/mL (≈ 14.7 µM) | 9 mg/kg | – | – | – | – | – | – | – | – | ED50 at 0.2 mg/kg (Rattus norvegicus [4]): < 0.2 mg/kg; Heart rate (Rattus norvegicus [6]): 392 beats min-1; Heart rate (Rattus norvegicus [7]): 403 beats min-1
2 | CN(C)C1[C@H](O)C[C@H]2[C@@H]3CCc4cc(O)ccc4[C@H]3CC[C@]12C (stereo not given in full) | 33% | -1.8% | 12.9% | 1.86 µg/mL (≈ 5.9 µM) | 11.5 mg/kg | 78.9 mV | 29.6 ms | 29 ms | 86 V s-1 | 70.9 ms | 73.5 mV | 60.1 V s-1 | 74.2 ms | MRD (Cavia porcellus [8]): 30.5 V s-1; AP (Cavia porcellus [9]): 69.9 mV; RMP (Cavia porcellus [10]): 70.1 mV; VF (Rattus norvegicus [14]): 13%; RMP (Cavia porcellus [15]): 69.3 mV; VF (Rattus norvegicus [16]): 0%; ED50 (Rattus norvegicus [17]): 0.15 mg/kg; APD90 (Cavia porcellus [18]): 98.9 ms; Heart rate (Rattus norvegicus [19]): 490 beats min-1; APD50 (Cavia porcellus [20]): 43.5 ms; RMP (Cavia porcellus [22]): 71.8 mV; Heart rate (Rattus norvegicus [24]): 442 beats min-1; Heart rate (Rattus norvegicus [27]): 434 beats min-1
3 | CNC1[C@H](O)C[C@H]2[C@@H]3CCc4cc(O)ccc4[C@H]3CC[C@]12C (stereo not given in full) | – | – | – | 1.67 µg/mL (≈ 5.54 µM) | 5.9 mg/kg | 86.3 mV | 45.5 ms | 44.5 ms | 86.5 V s-1 | 80.2 ms | 81.5 mV | 62.4 V s-1 | 80.6 ms | RMP (Cavia porcellus [29]): 72.8 mV; ED50 (Rattus norvegicus [30]): 0.04 mg/kg; APD50 (Cavia porcellus [31]): 49.2 ms; VF (Rattus norvegicus [32]): 83%; AP (Cavia porcellus [33]): 85.8 mV; VF (Rattus norvegicus [34]): 17%; APD90 (Cavia porcellus [35]): 83.6 ms; VF (Rattus norvegicus [36]): 33%; RMP (Cavia porcellus [37]): 72.1 mV; MRD (Cavia porcellus [38]): 98.4 V s-1; RMP (Cavia porcellus [39]): 75.8 mV
